Measurements taken from ChEMBL document CHEMBL1138064, “Discovery of N-[(3R)-1-azabicyclo[2.2.2]oct-3-yl]furo[2,3-c]pyridine-5-carboxamide, an agonist of the alpha7 nicotinic acetylcholine receptor, for the potential treatment of cognitive deficits in schizophrenia: synthesis and structure--activity relationship” (J Med Chem, 2006).
Activity calls are given as the source filed them. The rule behind the calls is not given here.

Experiments:
[1] = biological target: Histamine H1 receptor (Homo sapiens) (UniProt P35367); experiment: Inhibition of central histamine H1 receptor at 1 uM
[2] = species: Homo sapiens; experiment: Inhibition of PCP receptor at 1 uM
[3] = species: Homo sapiens; experiment: Inhibition of elastase at 1 uM
[4] = biological target: 5-hydroxytryptamine receptor 6 (Homo sapiens) (UniProt P50406); experiment: Inhibition of 5HT6 receptor at 1 uM
[5] = biological target: Phospholipase A2 (Homo sapiens) (UniProt P04054); experiment: Inhibition of phospholipase A2 at 1 uM
[6] = biological target: Neuromedin-K receptor (Homo sapiens) (UniProt P29371); experiment: Inhibition of NK3 receptor at 1 uM
Chain of Neuromedin-K receptor (Homo sapiens) (P29371 whole entry): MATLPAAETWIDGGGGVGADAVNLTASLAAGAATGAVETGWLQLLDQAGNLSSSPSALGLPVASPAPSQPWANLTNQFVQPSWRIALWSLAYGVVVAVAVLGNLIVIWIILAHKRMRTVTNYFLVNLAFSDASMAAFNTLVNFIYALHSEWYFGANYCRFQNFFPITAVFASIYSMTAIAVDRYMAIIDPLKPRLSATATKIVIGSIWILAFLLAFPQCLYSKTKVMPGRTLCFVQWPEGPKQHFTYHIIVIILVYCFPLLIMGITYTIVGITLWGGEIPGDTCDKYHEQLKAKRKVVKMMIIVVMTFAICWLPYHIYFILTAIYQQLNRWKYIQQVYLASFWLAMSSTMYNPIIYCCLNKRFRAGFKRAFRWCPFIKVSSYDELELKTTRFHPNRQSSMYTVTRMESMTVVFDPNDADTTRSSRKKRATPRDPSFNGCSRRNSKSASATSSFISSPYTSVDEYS

[7] = biological target: C-X-C chemokine receptor type 2 (Homo sapiens) (UniProt P25025); experiment: Inhibition of CXCR2 at 1 uM
[8] = biological target: Beta-1 adrenergic receptor (Homo sapiens) (UniProt P08588); experiment: Inhibition of adrenergic beta-1 receptor at 1 uM
[9] = biological target: Kappa-type opioid receptor (Homo sapiens) (UniProt P41145); experiment: Inhibition of human kappa opioid receptor at 1 uM
Chain of Kappa-type opioid receptor (Homo sapiens) (P41145 whole entry): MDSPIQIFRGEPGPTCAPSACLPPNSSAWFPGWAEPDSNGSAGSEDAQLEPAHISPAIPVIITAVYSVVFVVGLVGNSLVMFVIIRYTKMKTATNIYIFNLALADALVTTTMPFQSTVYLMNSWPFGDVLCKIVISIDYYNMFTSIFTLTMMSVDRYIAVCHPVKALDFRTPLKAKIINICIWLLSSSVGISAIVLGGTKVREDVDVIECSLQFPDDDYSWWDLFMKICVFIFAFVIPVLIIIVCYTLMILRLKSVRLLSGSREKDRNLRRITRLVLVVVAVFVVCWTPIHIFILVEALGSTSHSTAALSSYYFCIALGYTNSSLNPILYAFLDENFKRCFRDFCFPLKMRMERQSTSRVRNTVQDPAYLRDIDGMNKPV

[10] = Metabolic stability in Sprague-Dawley rat liver microsomes after 1 hr; format: ADME, Microsome; details: read-out: Stability
In short: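 Rat liver microsomes incubated with compound, in vitro metabolism; read-out is percent of parent remaining at 1 h.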

[11] = biological target: Acetylcholinesterase (Homo sapiens) (UniProt P22303); experiment: Inhibition of acetylcholinesterase at 1 uM
Chain of Acetylcholinesterase (Homo sapiens) (P22303 whole entry): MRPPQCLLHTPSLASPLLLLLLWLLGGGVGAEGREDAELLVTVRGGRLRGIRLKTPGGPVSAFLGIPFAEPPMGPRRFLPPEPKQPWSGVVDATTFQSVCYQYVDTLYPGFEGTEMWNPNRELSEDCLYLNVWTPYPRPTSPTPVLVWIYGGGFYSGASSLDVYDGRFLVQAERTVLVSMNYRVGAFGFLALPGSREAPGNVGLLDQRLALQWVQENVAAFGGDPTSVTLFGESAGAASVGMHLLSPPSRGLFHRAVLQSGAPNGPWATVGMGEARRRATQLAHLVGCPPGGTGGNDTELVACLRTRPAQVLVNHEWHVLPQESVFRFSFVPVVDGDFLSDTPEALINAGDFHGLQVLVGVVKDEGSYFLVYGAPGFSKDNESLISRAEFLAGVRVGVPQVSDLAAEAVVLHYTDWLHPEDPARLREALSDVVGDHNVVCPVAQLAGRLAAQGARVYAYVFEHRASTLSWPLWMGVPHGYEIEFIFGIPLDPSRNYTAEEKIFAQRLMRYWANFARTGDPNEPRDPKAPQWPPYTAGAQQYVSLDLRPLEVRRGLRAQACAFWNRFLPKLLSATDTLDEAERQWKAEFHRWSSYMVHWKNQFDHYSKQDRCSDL

[12] = biological target: Neuronal acetylcholine receptor; alpha4/beta2 (Rattus norvegicus) (UniProt P09483+P12390); experiment: Inhibition of [3H]cytisine binding to alpha4beta2 nAChR in rat brain homogenate at 1 uM; format: tissue-based
In short: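 Radioligand displacement in rat brain homogenate with [³H]cytisine as the α4β2 ligand; test compound at 1 µM; value reported as % block of binding.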

[13] = biological target: Serotonin 3 (5-HT3) receptor; experiment: Binding affinity to 5HT3 receptor; format: protein-complex assay, Homo sapiens
[14] = biological target: 5-hydroxytryptamine receptor 7 (Homo sapiens) (UniProt P34969); experiment: Inhibition of 5HT7 receptor at 1 uM
[15] = Clearance in rat at 5 mg/kg; format: ADME, organism-based; parameters: dose 5 mg/kg; details: in vivo
[16] = Activity at alpha7-5HT3 chimera expressed in SHEP1 cells by FLIPR assay; format: functional, cell-based; details: Homo sapiens, SH-EP1
In short: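 Cell-based FLIPR functional assay in SH-EP1 cells expressing the α7-5HT3 chimera. Values are the average of at least five experiments for most compounds.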

[17] = biological target: Cathepsin B (Homo sapiens) (UniProt P07858); experiment: Inhibition of cathepsin B at 1 uM
[18] = biological target: Sodium-dependent serotonin transporter (Homo sapiens) (UniProt P31645); experiment: Inhibition of human 5-HT transporter at 1 uM
[19] = biological target: L-type calcium channel, verapamil site (Homo sapiens, UniProt O60840+Q01668+Q13698+Q13936); experiment: Inhibition of verapamil site of Calcium channel L type at 1 uM; format: protein assay
[20] = biological target: Substance-K receptor (Homo sapiens) (UniProt P21452); experiment: Inhibition of NK2 receptor at 1 uM
Chain of Substance-K receptor (Homo sapiens) (P21452 whole entry): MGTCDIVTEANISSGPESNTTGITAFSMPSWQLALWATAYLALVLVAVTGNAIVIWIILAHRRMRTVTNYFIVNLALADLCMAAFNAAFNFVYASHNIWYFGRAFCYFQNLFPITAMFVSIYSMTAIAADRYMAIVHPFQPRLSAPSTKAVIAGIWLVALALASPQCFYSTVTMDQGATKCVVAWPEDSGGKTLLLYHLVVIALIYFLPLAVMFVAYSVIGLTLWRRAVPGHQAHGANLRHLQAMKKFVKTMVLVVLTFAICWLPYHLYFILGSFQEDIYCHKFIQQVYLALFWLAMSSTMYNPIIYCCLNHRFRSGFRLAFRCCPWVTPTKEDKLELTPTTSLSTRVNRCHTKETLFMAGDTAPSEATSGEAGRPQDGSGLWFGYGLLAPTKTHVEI

[21] = biological target: Neuronal acetylcholine receptor subunit alpha-7 (Rattus norvegicus) (UniProt Q05941); experiment: Activity at alpha-7 nAChR in Sprague-Dawley rat hippocampal neurons assessed as induction of MLA-inhibited desensitizing inward current at 30 uM relative to (-)-nicotine; format: functional, tissue-based; parameters: scale not given: the % may be the effect or the level left; details: Hippocampus
Chain of Neuronal acetylcholine receptor subunit alpha-7 (Rattus norvegicus) (Q05941 whole entry): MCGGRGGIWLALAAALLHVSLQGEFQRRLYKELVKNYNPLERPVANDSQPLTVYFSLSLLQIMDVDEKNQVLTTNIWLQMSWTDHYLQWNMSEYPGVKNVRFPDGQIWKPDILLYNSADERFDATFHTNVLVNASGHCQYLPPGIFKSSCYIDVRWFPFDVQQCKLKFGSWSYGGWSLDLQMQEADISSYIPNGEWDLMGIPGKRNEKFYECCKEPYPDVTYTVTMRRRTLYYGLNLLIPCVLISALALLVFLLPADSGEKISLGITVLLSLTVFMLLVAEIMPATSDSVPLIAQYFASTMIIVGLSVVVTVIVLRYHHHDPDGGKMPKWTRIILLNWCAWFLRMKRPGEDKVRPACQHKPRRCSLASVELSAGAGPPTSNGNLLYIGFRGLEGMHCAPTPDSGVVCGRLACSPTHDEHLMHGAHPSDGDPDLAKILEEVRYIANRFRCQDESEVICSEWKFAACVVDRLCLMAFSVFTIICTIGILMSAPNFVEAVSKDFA
In short: (§1)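 Rat hippocampal neurons were recorded by whole-cell patch clamp with rapid agonist application. Desensitizing inward currents were measured, and α7 mediation was tested with MLA (10 nM), n = 3.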

[22] = test system: Rattus norvegicus; experiment: Drug level in Sprague-Dawley rat brain at 10 mg/kg, iv; format: ADME, organism-based; parameters: dose 10 mg/kg, route intravenous; details: in vivo, read-out: Drug uptake
In short: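 Anesthetized rats received d-amphetamine (1 mg/kg, iv) and then the agonist iv in the auditory gating model. Brain concentrations were measured after the iv agonist dose.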

[23] = biological target: 5-hydroxytryptamine receptor 2C (Homo sapiens) (UniProt P28335); experiment: Inhibition of 5HT2C receptor at 1 uM
[24] = species: Homo sapiens; experiment: Inhibition of Small conductance calcium-activated potassium channel at 1 uM
[25] = biological target: Platelet-derived growth factor receptor (Homo sapiens) (UniProt P09619+P16234); experiment: Inhibition of PDGF receptor at 1 uM; format: protein-complex assay
[26] = Clearance in rat constant infusion model; format: ADME, organism-based; details: in vivo, iv
In short: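 Clearance determined in a rat constant infusion model.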

[27] = test system: Rattus norvegicus; experiment: Reversal of amphetamine-induced gating deficit in Sprague-Dawley at 10 mg/kg, iv; format: functional
In short: (§2)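 Anesthetised rats; d-amphetamine 1 mg/kg iv given to disrupt auditory gating recorded in the hippocampal CA3 region (conditioning vs test responses, analogous to human P50). Agonist given iv afterwards; read-out is % gating versus amphetamine-alone. The 10 mg/kg dose was run as a separate experiment. Brain drug levels were measured after the iv doses.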

[28] = biological target: Beta-2 adrenergic receptor (Homo sapiens) (UniProt P07550); experiment: Inhibition of adrenergic beta-2 receptor at 1 uM
[29] = biological target: Human immunodeficiency virus type 1 protease (Human immunodeficiency virus 1) (UniProt Q72874); experiment: Inhibition of HIV1 protease at 1 uM
[30] = biological target: 5-hydroxytryptamine receptor 5A (Homo sapiens) (UniProt P47898); experiment: Inhibition of 5HT5A receptor at 1 uM
Chain of 5-hydroxytryptamine receptor 5A (Homo sapiens) (P47898 whole entry): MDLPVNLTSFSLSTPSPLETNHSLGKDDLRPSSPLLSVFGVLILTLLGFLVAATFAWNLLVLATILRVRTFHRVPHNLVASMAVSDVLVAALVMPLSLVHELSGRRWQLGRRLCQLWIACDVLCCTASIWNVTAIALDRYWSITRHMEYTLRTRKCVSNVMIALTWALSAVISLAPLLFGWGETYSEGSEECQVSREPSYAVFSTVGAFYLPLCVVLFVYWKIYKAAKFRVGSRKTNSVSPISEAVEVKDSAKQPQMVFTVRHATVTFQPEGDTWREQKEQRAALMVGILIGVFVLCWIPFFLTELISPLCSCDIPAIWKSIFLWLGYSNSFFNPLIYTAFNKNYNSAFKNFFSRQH

[31] = species: Homo sapiens; experiment: Inhibition of chloride channel at 1 uM
[32] = test system: Rattus norvegicus; experiment: Reversal of amphetamine-induced gating deficit in Sprague-Dawley at 1 mg/kg, iv; format: functional, organism-based; parameters: dose 1 mg/kg; in short: as §2
[33] = biological target: Translocator protein (Homo sapiens) (UniProt P30536); experiment: Inhibition of peripheral BZD receptor at 1 uM
Chain of Translocator protein (Homo sapiens) (P30536 whole entry): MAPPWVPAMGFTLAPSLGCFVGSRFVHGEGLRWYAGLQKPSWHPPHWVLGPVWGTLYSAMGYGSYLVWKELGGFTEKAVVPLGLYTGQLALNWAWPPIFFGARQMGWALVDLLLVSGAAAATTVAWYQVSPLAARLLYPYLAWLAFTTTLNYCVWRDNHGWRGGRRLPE

[34] = biological target: Neuronal acetylcholine receptor subunit alpha-7 (Rattus norvegicus) (UniProt Q05941); experiment: Activity at alpha-7 nAChR in Sprague-Dawley rat hippocampal neurons assessed as induction of MLA-inhibited desensitizing inward current at 3 uM relative to (-)-nicotine; format: functional, tissue-based; parameters: scale not given: the % may be the effect or the level left; details: Hippocampus; in short: as §1
[35] = biological target: Muscarinic acetylcholine receptor M1 (Homo sapiens) (UniProt P11229); experiment: Inhibition of M1 receptor at 1 uM
[36] = biological target: Acetylcholine receptor; alpha1/beta1/delta/gamma (Homo sapiens, UniProt P02708+P07510+P11230+Q07001); experiment: Inhibition of alpha-1-beta-1-gamma-delta nAChR expressed in TE671cells by FLIPR assay; format: functional, cell-based, TE-671
Chain of Acetylcholine receptor; alpha1/beta1/delta/gamma (P02708 whole entry): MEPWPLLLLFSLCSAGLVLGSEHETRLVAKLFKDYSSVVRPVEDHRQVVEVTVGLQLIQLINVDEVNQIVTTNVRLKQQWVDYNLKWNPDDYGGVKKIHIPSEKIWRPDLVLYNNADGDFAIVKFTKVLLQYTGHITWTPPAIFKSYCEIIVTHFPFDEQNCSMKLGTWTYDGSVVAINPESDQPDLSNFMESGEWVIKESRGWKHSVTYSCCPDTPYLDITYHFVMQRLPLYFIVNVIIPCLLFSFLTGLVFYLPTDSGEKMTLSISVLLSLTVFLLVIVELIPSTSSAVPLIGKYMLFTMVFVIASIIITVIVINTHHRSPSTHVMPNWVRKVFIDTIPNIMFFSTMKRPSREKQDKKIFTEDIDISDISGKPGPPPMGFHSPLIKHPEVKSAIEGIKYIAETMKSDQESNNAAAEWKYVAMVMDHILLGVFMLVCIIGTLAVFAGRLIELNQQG
Chain of Acetylcholine receptor; alpha1/beta1/delta/gamma (P07510 whole entry): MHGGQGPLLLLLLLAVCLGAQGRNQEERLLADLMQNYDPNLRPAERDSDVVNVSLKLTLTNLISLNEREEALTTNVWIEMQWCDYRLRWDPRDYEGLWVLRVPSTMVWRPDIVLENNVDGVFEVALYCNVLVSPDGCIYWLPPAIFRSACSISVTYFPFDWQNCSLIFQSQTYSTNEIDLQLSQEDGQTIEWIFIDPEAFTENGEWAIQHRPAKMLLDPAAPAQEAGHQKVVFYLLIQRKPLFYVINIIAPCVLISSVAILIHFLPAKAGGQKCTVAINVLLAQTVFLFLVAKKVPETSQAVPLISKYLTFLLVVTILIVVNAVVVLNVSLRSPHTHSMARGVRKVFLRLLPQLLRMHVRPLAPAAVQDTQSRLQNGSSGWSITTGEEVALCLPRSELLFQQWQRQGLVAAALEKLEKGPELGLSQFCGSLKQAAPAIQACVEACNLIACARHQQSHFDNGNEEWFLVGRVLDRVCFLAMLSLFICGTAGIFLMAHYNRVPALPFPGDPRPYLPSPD
Chain of Acetylcholine receptor; alpha1/beta1/delta/gamma (P11230 whole entry): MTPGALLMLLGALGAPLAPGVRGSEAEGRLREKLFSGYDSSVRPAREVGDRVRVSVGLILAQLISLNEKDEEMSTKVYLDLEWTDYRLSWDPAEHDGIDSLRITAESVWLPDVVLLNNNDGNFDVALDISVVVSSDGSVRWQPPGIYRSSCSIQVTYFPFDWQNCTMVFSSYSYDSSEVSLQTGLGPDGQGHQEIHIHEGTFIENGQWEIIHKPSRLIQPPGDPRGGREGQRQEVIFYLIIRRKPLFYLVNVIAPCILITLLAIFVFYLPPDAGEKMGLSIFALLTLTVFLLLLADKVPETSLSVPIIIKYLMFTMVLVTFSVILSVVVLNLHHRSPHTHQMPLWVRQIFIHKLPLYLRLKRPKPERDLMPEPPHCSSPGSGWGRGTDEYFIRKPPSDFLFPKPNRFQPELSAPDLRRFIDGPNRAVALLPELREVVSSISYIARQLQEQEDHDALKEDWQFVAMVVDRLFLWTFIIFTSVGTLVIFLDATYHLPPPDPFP
Chain of Acetylcholine receptor; alpha1/beta1/delta/gamma (Q07001 whole entry): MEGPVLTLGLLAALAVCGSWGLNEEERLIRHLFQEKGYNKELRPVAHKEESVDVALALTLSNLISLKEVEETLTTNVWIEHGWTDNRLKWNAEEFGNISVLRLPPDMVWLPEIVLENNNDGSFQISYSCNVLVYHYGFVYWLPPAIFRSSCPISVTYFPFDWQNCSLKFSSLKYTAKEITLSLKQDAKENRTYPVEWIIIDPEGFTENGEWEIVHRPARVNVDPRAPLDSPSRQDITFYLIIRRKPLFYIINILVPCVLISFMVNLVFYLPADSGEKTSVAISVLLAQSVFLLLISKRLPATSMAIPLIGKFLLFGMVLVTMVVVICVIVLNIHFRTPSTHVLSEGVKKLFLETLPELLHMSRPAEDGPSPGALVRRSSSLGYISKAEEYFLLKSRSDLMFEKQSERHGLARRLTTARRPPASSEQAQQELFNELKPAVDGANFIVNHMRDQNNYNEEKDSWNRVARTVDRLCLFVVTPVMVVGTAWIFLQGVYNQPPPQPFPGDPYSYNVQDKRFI
In short: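 Functional FLIPR read-out in TE671 cells expressing native muscle-type α1β1γδ nAChR, cell-based; tested for agonist and antagonist activity; IC50 in µM.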

[37] = biological target: hERG (Homo sapiens, UniProt Q12809); experiment: Inhibition of hERG expressed in HEK293 cells at 20 uM by patch clamp assay; format: toxicity, cell-based; details: HEK293 cells that express hERG
In short: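 hERG current (IKr) in HEK cells recorded by patch clamp; compound applied at 2 and 20 µM; % block of current reported at each concentration.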

[38] = biological target: MAO-A (Homo sapiens, UniProt P21397); experiment: Inhibition of MAO-A at 1 uM
[39] = biological target: Neuronal acetylcholine receptor subunit alpha-7 (Rattus norvegicus, UniProt Q05941); experiment: Displacement of [3H]MLA from alpha-7 nAChR in Sprague-Dawley rat brain homogenates; format: tissue-based
Chain of Neuronal acetylcholine receptor subunit alpha-7 (Q05941 whole entry): as the sequence (Q05941 whole entry) above
In short: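 Rat brain homogenate binding assay with [3H]MLA as radioligand. Values are the average of two or more experiments.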

[40] = species: Homo sapiens; experiment: Inhibition of GABA receptor at 1 uM

O=C(N[C@H]1CN2CCC1CC2)c1cc2ccoc2cn1 [PHA-543613]
inhibition [1]: < 10%
inhibition [2]: < 10%
inhibition [3]: 22%
inhibition [4]: < 10%
inhibition [5]: 20%
inhibition [6]: < 10%
inhibition [7]: < 10%
inhibition [8]: < 10%
inhibition [9]: < 10%
remaining at 1 h [10]: 55%
inhibition [11]: < 10%
inhibition [12]: 13%
Ki [13]: 511 nM
inhibition [14]: < 10%
clearance [15]: 33.3 mL/min/kg
EC50 [16]: 65 nM
inhibition [17]: < 10%
inhibition [18]: < 10%
inhibition at 1 µM [19]: < 10%
inhibition [20]: < 10%
Activity [21]: 220%
concentration [22]: 14.9 µM
inhibition [23]: < 10%
inhibition [24]: < 10%
inhibition [25]: < 10%
clearance [26]: 50 mL/min/kg
Activity [27]: 51%
inhibition [28]: < 10%
inhibition [29]: < 10%
inhibition [30]: < 10%
inhibition [31]: < 10%
Activity [32]: Active
inhibition [33]: < 10%
Activity [34]: 103%
inhibition [35]: 16%
IC50 [36]: > 100000 nM
inhibition at 20 µM [37]: 29%
inhibition at 1 µM [38]: < 10%
Ki [39]: 8.8 nM
inhibition [40]: < 10%
